Measurements taken from ChEMBL document CHEMBL1177665, “Discovery of potent and orally active tricyclic-based FBPase inhibitors” (Bioorg Med Chem, 2010).
Activity calls are given as the source filed them. The rule behind the calls is not given here.

Key:
[1] = target: T1, Fructose-1,6-bisphosphatase 1 (Homo sapiens, UniProt P09467); assay: Inhibition of human FBase
T1 sequence (P09467 whole entry): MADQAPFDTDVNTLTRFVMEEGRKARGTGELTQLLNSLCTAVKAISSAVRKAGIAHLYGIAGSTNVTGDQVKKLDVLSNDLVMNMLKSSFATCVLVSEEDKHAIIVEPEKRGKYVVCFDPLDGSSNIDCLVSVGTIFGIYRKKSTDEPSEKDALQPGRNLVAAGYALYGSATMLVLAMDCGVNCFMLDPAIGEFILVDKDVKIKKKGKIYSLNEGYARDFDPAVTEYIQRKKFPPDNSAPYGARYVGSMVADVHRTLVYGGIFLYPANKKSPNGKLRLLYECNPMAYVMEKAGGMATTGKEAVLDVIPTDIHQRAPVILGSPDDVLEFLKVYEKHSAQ

[2] = Inhibition of monkey FBase; design: species or system Macaca mulatta
[3] = Antidiabetic activity in monkey hepatocytes assessed as inhibition of glucose production after 4 hrs; format: functional, cell-based; details: Macaca mulatta, Hepatocyte
How it was run: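 Monkey hepatocytes in phosphate buffered saline with 25 mM sodium bicarbonate, 25 mM HEPES, 1% BSA; compound preincubation only 2 min, then washed out and cells incubated 4 h with 10 mM lactate plus 1 mM pyruvate. Medium glucose measured by Glucose CII-test; IC50 reported as mean SD (n = 7).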

[4] = tested on: Cynomolgus monkey; assay: Antidiabetic activity in cynomolgus monkey assessed as decrease in blood glucose level at 20 mg/kg, po after 4 hrs; format: functional, organism-based; design: dose 20 mg/kg; details: Macaca fascicularis
How it was run: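 Overnight-fasted cynomolgus monkeys (n = 7, 5–8 years old) dosed orally at 20 mg/kg in vehicle (50% PEG 400, 0.5% MC, 0.5% Tween 80) or vehicle alone; crossover in same animals with at least 2-week washout. Blood drawn predose and 1–12 h post-dose; plasma glucose read on i-STAT 300F analyser; mean S.E.M., paired t-test versus vehicle.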

SMILES	IC50 [1]	IC50 [2]	IC50 [3]	Activity [4]
CCOC(=O)[C@H](C)NP(=O)(COc1ccc(C(=O)NCC(C)(C)C)c2c1-c1ncsc1C2)N[C@@H](C)C(=O)OCC	11 nM	31 nM	> 100000 nM	
CCOC(=O)[C@H](C)NP(=O)(COc1ccc(CC)c2c1-c1ncsc1C2)N[C@@H](C)C(=O)OCC	11 nM	23 nM	23000 nM	
CCOC(=O)CNP(=O)(COc1cc(C)c(C)c2c1-c1ncsc1C2)NCC(=O)OCC	10 nM	34 nM	9400 nM	
Cc1cc(OCP(=O)(N[C@@H](C)C(=O)OC(C)C)N[C@@H](C)C(=O)OC(C)C)c2c(c1C)Cc1scnc1-2	10 nM	34 nM	9000 nM	
CCOC(=O)[C@H](C)NP(=O)(N[C@@H](C)C(=O)OCC)c1ccc(-c2nc(N)sc2CC(C)C)o1	10 nM	30 nM	10000 nM	
CCOC(=O)[C@H](C)NP(=O)(COc1cc(C)c(C)c2c1-c1ncsc1C2)N[C@@H](C)C(=O)OCC	10 nM	34 nM	6800 nM	Active

Now those with a lower IC50 [1], led by results:

IC50 [1]	IC50 [2]	SMILES	IC50 [3]	Activity [4]
8 nM	24 nM	CCOC(=O)[C@H](C)NP(=O)(COc1ccc(C)c2c1-c1ncsc1C2)N[C@@H](C)C(=O)OCC	7400 nM	
2 nM	19 nM	CCOC(=O)[C@H](C)NP(=O)(COc1ccc(C(=O)NC)c2c1-c1ncsc1C2)N[C@@H](C)C(=O)OCC	> 100000 nM	
1 nM	22 nM	CCOC(=O)[C@H](C)NP(=O)(COc1ccc(C(N)=O)c2c1-c1ncsc1C2)N[C@@H](C)C(=O)OCC	94000 nM	
